Test results reported in ChEMBL document CHEMBL1136770, “The pharmacophore of short cationic antibacterial peptides” (2003).
In brackets after ≈: the same amount, converted by molar mass. Non-standard residues stand in square brackets, D forms with d. Residues, ends and D or L forms follow the SMILES beside them. *: point of attachment. OBn = c1ccc(CO*)cc1

Key:
Assay type in all cases: functional
Staphylococcus aureus [1] = experiment: Minimum inhibitory concentration against methicillin-resistant Staphylococcus aureus (ATCC 33591)
[2] = system: Staphylococcus epidermidis; experiment: Minimum inhibitory concentration against methicillin-resistant Staphylococcus epidermidis (ATCC 27626)
Staphylococcus aureus [3] = experiment: Minimum inhibitory concentration against Staphylococcus aureus
In short: (§1)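 Broth microdilution, inoculum 2 × 10⁶ cfu/mL, in 1% Bacto Peptone water, overnight at 37 °C. At least three independent dilutions tested in parallel. Gentamicin susceptibility run as internal standard.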

Escherichia coli = experiment: Minimum inhibitory concentration against Escherichia coli; in short: as §1

Row | Compound | MIC (Staphylococcus aureus [1]) [µg/mL] | MIC [2] [µg/mL] | MIC (Staphylococcus aureus [3]) [µg/mL] | MIC (Escherichia coli) [µg/mL]
1 | NC(N)=NCCC[C@H](N)C(=O)N[C@@H](Cc1c[nH]c2ccccc12)C(=O)OCc1ccccc1 | 15 (≈ 33.3 µM) | 10 (≈ 22.2 µM) | 15 (≈ 33.3 µM) | > 200
2 | NC(=O)[C@H](CCCN=C(N)N)NC(=O)[C@H](Cc1c[nH]c2ccccc12)NC(=O)[C@H](CCCN=C(N)N)NC(=O)[C@@H](N)Cc1c[nH]c2ccccc12 (H-WRWR-NH2) |  |  | 200 (≈ 285 µM) | > 200
3 | N=C(N)NCCC[C@H](NC(=O)Cc1c[nH]c2ccccc12)C(=O)N[C@@H](Cc1c[nH]c2ccccc12)C(=O)OCc1ccccc1 |  |  | 20 (≈ 32.9 µM) | 150 (≈ 247 µM)
4 | N=C(N)NCCC[C@H](NC(=O)C1CCCCC1)C(=O)N[C@@H](Cc1c[nH]c2ccccc12)C(=O)OCc1ccccc1 |  |  | 25 (≈ 44.6 µM) | 200 (≈ 357 µM)
5 | COC(=O)[C@H](CCCN=C(N)N)NC(=O)[C@@H](N)Cc1c[nH]c2ccccc12 (H-Trp-Arg-OMe) | > 200 | > 200 | > 200 | > 200
6 | COC(=O)[C@H](CCCN=C(N)N)NC(=O)[C@H](Cc1c[nH]c2ccccc12)NC(=O)[C@H](Cc1c[nH]c2ccccc12)NC(=O)[C@@H](N)CCCN=C(N)N (H-RWWR-OMe) | 50 (≈ 69.7 µM) | 15 (≈ 20.9 µM) | 75 (≈ 105 µM) | > 200
7 | NC(N)=NCCC[C@H](N)C(=O)N[C@@H](Cc1ccccc1)C(=O)OCc1ccccc1 | 200 (≈ 486 µM) | 75 (≈ 182 µM) | 200 (≈ 486 µM) | > 200
8 | COC(=O)[C@H](CCCN=C(N)N)NC(=O)[C@H](Cc1c[nH]c2ccccc12)NC(=O)[C@H](CCCN=C(N)N)NC(=O)[C@@H](N)Cc1c[nH]c2ccccc12 (H-WRWR-OMe) | 100 (≈ 139 µM) | 75 (≈ 105 µM) | > 200 | > 200
9 | NC(N)=NCCC[C@H](NC(=O)[C@@H](N)Cc1c[nH]c2ccccc12)C(=O)N[C@@H](Cc1c[nH]c2ccccc12)C(=O)OCc1ccccc1 | 5 (≈ 7.85 µM) | 5 (≈ 7.85 µM) | 5 (≈ 7.85 µM) | 75 (≈ 118 µM)
10 | NC(=O)[C@H](CCCN=C(N)N)NC(=O)[C@H](Cc1c[nH]c2ccccc12)NC(=O)[C@H](Cc1c[nH]c2ccccc12)NC(=O)[C@@H](N)CCCN=C(N)N (H-RWWR-NH2) |  |  | 100 (≈ 142 µM) | > 200
11 | H-WRWRW-NH2 |  |  | 10 | 15
12 | NC(N)=NCCC[C@H](NC(=O)[C@H](N)Cc1c[nH]c2ccccc12)C(=O)N[C@@H](Cc1c[nH]c2ccccc12)C(=O)OCc1ccccc1 | 20 (≈ 31.4 µM) | 10 (≈ 15.7 µM) | 20 (≈ 31.4 µM) | 75 (≈ 118 µM)
13 | NC(=O)[C@H](CCCN=C(N)N)NC(=O)[C@H](Cc1c[nH]c2ccccc12)NC(=O)[C@@H](N)CCCN=C(N)N (H-Arg-Trp-Arg-NH2) |  |  | > 200 | > 200
14 | H-WRWRWR-NH2 |  |  | 7.5 | 10
15 | COC(=O)[C@H](CCCN=C(N)N)NC(=O)[C@H](Cc1c[nH]c2ccccc12)NC(=O)[C@@H](N)Cc1c[nH]c2ccccc12 (H-Trp-Trp-Arg-OMe) | 200 (≈ 357 µM) | 100 (≈ 178 µM) | > 200 | > 200
16 | NC(=O)[C@H](Cc1c[nH]c2ccccc12)NC(=O)[C@H](CCCN=C(N)N)NC(=O)[C@@H](N)Cc1c[nH]c2ccccc12 (H-Trp-Arg-Trp-NH2) |  |  | 100 (≈ 183 µM) | > 200
17 | NC(N)=NCCC[C@@H](N)C(=O)N[C@H](Cc1c[nH]c2ccccc12)C(=O)OCc1ccccc1 | 50 (≈ 111 µM) | 20 (≈ 44.4 µM) | 50 (≈ 111 µM) | > 200
18 | COC(=O)[C@H](CCCN=C(N)N)NC(=O)[C@H](Cc1c[nH]c2ccccc12)NC(=O)Cc1c[nH]c2ccccc12 |  |  | 200 (≈ 376 µM) | 200 (≈ 376 µM)
19 | H-RRRWWW-NH2 |  |  | 5 | 5

Row | Compound | MIC (Staphylococcus aureus [1]) [µg/mL] | MIC [2] [µg/mL] | MIC (Staphylococcus aureus [3]) [µg/mL] | MIC (Escherichia coli) [µg/mL]
20 | NC(N)=NCCC[C@H](NC(=O)[C@H](Cc1c[nH]c2ccccc12)NC(=O)[C@@H](N)CCCN=C(N)N)C(=O)N[C@@H](Cc1c[nH]c2ccccc12)C(=O)OCc1ccccc1 | 2.5 (≈ 3.15 µM) | 2.5 (≈ 3.15 µM) | 2.5 (≈ 3.15 µM) | 50 (≈ 63.1 µM)
21 | NCCCC[C@@H](N)C(=O)N[C@@H](Cc1c[nH]c2ccccc12)C(=O)OCc1ccccc1 (H-[dK]-Trp-OBn) | 50 (≈ 118 µM) | 25 (≈ 59.2 µM) | 75 (≈ 178 µM) | > 200
22 | H-WRWRY-NH2 |  |  | 50 | 100
23 | NC(N)=NCCC[C@H](N)C(=O)N[C@@H](Cc1c[nH]c2ccccc12)C(=O)N[C@H](CCCN=C(N)N)C(=O)N[C@H](Cc1c[nH]c2ccccc12)C(=O)OCc1ccccc1 | 2.5 (≈ 3.15 µM) | 2.5 (≈ 3.15 µM) | 5 (≈ 6.31 µM) | 75 (≈ 94.6 µM)
24 | H-WWRRRW-NH2 |  |  | 10 | 25
25 | NC(N)=NCCC[C@H](NC(=O)[C@@H](N)Cc1ccccc1)C(=O)OCc1ccccc1 (H-Phe-Arg-OBn) | 200 (≈ 486 µM) | 200 (≈ 486 µM) | > 200 | > 200
26 | H-RWRWRW-NH2 |  |  | 5 | 5
27 | NC(N)=NCCC[C@H](N)C(=O)N[C@H](Cc1c[nH]c2ccccc12)C(=O)OCc1ccccc1 | 50 (≈ 111 µM) | 25 (≈ 55.5 µM) | 50 (≈ 111 µM) | > 200
28 | NC(=O)[C@H](Cc1c[nH]c2ccccc12)NC(=O)[C@H](CCCN=C(N)N)NC(=O)[C@H](CCCN=C(N)N)NC(=O)[C@@H](N)Cc1c[nH]c2ccccc12 (H-WRRW-NH2) |  |  | 200 (≈ 285 µM) | > 200
29 | NCCCC[C@H](N)C(=O)N[C@@H](Cc1c[nH]c2ccccc12)C(=O)OCc1ccccc1 (H-Lys-Trp-OBn) | 25 (≈ 59.2 µM) | 25 (≈ 59.2 µM) | 50 (≈ 118 µM) | > 200
30 | NC(N)=NCCC[C@H](NC(=O)[C@@H](N)Cc1c[nH]c2ccccc12)C(=O)OCc1ccccc1 (H-Trp-Arg-OBn) | 75 (≈ 166 µM) | 75 (≈ 166 µM) | 200 (≈ 444 µM) | > 200
31 | NC(N)=NCCC[C@@H](N)C(=O)N[C@@H](Cc1c[nH]c2ccccc12)C(=O)OCc1ccccc1 | 25 (≈ 55.5 µM) | 25 (≈ 55.5 µM) | 25 (≈ 55.5 µM) | > 200
32 | NC(N)=NCCC[C@@H](NC(=O)[C@H](N)Cc1c[nH]c2ccccc12)C(=O)N[C@H](Cc1c[nH]c2ccccc12)C(=O)OCc1ccccc1 | 5 (≈ 7.85 µM) | 5 (≈ 7.85 µM) | 5 (≈ 7.85 µM) | 75 (≈ 118 µM)
33 | H-WRYRW-NH2 |  |  | 50 | 100
34 | H-RWWWRR-NH2 |  |  | 5 | 25
35 | NCCCC[C@H](N)C(=O)N[C@H](Cc1c[nH]c2ccccc12)C(=O)OCc1ccccc1 (H-Lys-[dW]-OBn) | 50 (≈ 118 µM) | 25 (≈ 59.2 µM) | 75 (≈ 178 µM) | > 200
36 | COC(=O)[C@H](CCCN=C(N)N)NC(=O)[C@H](Cc1c[nH]c2ccccc12)NC(=O)C1CCCCC1 |  |  | > 200 | > 200
37 | H-RWRWR-NH2 |  |  | 25 | 200
